Here are results for 18 molecules from ChEMBL document CHEMBL2331483, “3-Hydroxypyridin-2-thione as novel zinc binding group for selective histone deacetylase inhibition” (J Med Chem, 2013).

The target in data set [1] is T1, Protein deacetylase HDAC6 (Homo sapiens) (UniProt Q9UBN7).
T1 sequence (whole entry): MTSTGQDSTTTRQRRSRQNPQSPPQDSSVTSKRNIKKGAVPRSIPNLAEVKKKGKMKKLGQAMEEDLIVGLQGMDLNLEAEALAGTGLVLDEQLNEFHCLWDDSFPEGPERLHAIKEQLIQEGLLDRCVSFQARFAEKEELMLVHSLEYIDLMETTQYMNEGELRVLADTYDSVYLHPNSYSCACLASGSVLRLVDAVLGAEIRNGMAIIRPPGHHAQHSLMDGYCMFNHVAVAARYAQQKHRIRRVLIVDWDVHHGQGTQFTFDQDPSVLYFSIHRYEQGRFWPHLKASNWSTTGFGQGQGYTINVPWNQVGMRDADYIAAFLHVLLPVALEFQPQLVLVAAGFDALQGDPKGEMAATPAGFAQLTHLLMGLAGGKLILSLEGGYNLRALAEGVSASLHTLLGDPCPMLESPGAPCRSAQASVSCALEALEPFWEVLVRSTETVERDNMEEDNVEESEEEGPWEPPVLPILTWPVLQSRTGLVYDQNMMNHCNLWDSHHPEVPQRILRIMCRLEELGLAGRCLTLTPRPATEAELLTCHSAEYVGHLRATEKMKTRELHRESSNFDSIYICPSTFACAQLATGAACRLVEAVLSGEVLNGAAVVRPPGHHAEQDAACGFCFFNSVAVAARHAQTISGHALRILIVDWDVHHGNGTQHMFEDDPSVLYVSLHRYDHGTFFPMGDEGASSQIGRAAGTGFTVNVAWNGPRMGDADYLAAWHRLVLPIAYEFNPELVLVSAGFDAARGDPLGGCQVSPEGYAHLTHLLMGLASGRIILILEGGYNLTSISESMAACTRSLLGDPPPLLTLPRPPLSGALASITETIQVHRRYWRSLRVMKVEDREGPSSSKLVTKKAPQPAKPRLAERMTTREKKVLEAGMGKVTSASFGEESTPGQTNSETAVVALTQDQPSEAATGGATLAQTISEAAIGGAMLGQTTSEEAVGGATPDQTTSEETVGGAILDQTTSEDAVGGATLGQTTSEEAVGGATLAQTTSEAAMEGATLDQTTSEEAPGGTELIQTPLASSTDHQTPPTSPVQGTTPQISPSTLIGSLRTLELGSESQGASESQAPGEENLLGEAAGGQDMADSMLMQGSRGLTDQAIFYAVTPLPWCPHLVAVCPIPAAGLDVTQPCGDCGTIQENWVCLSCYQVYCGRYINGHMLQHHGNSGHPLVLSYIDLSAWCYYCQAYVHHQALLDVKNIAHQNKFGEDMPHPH
Description: Inhibition of HDAC6 (unknown origin) after 60 mins by SAMDI mass spectrometric analysis.

Data set [2] addresses T2, Histone deacetylase 8 (Homo sapiens) (UniProt Q9BY41).
T2 sequence (whole entry): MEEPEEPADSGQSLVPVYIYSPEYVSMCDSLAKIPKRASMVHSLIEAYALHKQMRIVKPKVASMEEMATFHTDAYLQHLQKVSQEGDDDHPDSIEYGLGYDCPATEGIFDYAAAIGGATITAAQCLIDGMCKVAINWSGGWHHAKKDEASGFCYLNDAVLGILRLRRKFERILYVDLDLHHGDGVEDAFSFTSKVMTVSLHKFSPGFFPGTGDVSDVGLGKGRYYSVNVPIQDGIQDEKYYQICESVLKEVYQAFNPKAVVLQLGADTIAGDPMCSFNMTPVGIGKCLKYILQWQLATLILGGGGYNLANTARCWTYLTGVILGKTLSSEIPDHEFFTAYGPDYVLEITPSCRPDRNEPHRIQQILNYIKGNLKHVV
Description: (§1) Inhibition of HDAC8 (unknown origin) after 60 mins by SAMDI […] analysis.

Data set [3] has as its target Histone deacetylase 1 (Homo sapiens) (UniProt Q13547). The data set can be described thus: Inhibition of HDAC1 (unknown origin) after 60 mins by SAMDI […] analysis. The gist of the method: (§2)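 Label-free SAMDI deacetylase assay: isoform-optimized peptide substrate (50 μM) with enzyme (250 nM) and inhibitor, 60 min at 37°C. Reactions were quenched with TSA, immobilized on maleimide monolayers, washed and read by MALDI-MS. Yield came from substrate and deacetylated product peak intensities, in triplicate.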

For data set [4], the target named is T1, Protein deacetylase HDAC6 (Homo sapiens). Description: Inhibition of HDAC6 (unknown origin) at 10 uM after 60 mins by SAMDI […] analysis relative to control. The gist of the method:
as §2

Data set [5] addresses T2, Histone deacetylase 8 (Homo sapiens). The data set can be described thus: Inhibition of HDAC8 (unknown origin) at 10 uM after 60 mins by SAMDI […] analysis relative to control. The gist of the method: as §2
The test system of a further data set is Jurkat. The data set can be described thus: cells. The data set is classed as functional, cell-based, Homo sapiens.
Data set [6] is described as follows: Aqueous solubility of the compound. The data set is classed as physicochemical. Particulars: buffer.
In the next data set the test system is DU-145. The data set can be described thus: Cytotoxicity against human DU145 cells assessed as growth inhibition by MTS assay. It counts as functional, cell-based. The gist of the method: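 Cells kept at 37°C in 5% CO2. DU-145 grew in EMEM and LNCaP in RPMI 1640, each with 10% FBS. Cells were plated 24 h before compound treatment, with top concentration 20 μM and final DMSO 0.1%. Viability was read by MTS per the kit protocol. IC50 is mean ± SD from at least 2 independent triplicate experiments.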

In the next data set the test system is LNCaP. The data set can be described thus: Cytotoxicity against human LNCAP cells assessed as growth inhibition by MTS assay. The data set is classed as functional, cell-based. An outline of the steps:
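Cells kept at 37°C in 5% CO2. Cells were plated 24 h before compound treatment, with top concentration 20 μM and final DMSO 0.1%. Viability was read by MTS per the kit protocol. IC50 is mean ± SD from at least 2 independent triplicate experiments.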
A general note: Formazan colour is commonly taken as a measure of viable cells.

In a further data set the target is T3, Histone deacetylase 8 (Homo sapiens, UniProt Q9BY41).
T3 sequence (Q9BY41 whole entry): T2 sequence (whole entry)
Described as §1.

[7] abbreviates: Homo sapiens, Jurkat, 72 h, read-out: IC50.
[8] abbreviates: Homo sapiens, DU-145, read-out: IC50.
[9] abbreviates: Homo sapiens, LNCaP, read-out: IC50.

Active and inactive are the calls of the source. No cut-off for these calls is given here.

Chain of Histone deacetylase 1 (Homo sapiens) (Q13547 whole entry, canonical isoform): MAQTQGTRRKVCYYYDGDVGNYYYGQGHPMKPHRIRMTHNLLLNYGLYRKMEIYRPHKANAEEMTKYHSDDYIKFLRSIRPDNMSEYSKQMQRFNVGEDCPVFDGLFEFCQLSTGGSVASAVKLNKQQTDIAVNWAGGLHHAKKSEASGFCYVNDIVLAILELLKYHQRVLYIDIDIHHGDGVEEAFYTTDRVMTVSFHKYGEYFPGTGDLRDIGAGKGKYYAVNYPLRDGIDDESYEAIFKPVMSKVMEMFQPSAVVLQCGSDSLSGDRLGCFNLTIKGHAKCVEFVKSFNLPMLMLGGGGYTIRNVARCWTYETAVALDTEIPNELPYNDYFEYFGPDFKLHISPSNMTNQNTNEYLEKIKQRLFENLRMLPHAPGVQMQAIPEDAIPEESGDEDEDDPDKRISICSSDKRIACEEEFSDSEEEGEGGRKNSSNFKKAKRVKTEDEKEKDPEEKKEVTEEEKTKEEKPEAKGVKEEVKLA

As to `Cc1cccc(-c2ccc(Cn3cccc(O)c3=O)cc2)c1`, the inhibition entry in [1], in [2] and in [3] was “inactive” each time.

Consider `N#Cc1ccc(-c2ccc(Cn3cccc(O)c3=O)cc2)cc1`, for which the inhibition result in [1], in data set [2] and in data set [3] was “inactive” throughout.

For `Cc1ccccc1-c1ccc(Cn2cccc(O)c2=O)cc1`, the inhibition result in [1], in [2] and in data set [3] was “inactive” each time.

Regarding `O=c1c(O)cccn1Cc1ccc(-c2ccncc2)cc1`, the inhibition result in data set [1], in [2] and in [3] was “inactive” throughout.

As to `Oc1cccnc1O`, the inhibition in [4] and in data set [5] was under 20% throughout.

For the molecule `CN(C)c1ccc(-c2ccc(Cn3cccc(O)c3=S)cc2)cc1`, the results for the IC50 in the data set on Jurkat (setting [7]), in the data set with DU-145 (setting [8]) and in the data set on LNCaP (setting [9]) were 10.6 µM, over 20 µM and 16.2 µM, respectively. In addition, the solubility (in general, the dissolved amount per volume that the medium holds) in [6] was under 65 µg/mL. The inhibition (usually the share of the control response that was lost under treatment) in data set [4] was under 20%.

`Cn1cccc(O)c1=O`: the inhibition entry in data set [1], in [2] and in data set [3] was “inactive” in each case.

As to `O=c1c(O)cccn1Cc1ccc(-c2ccccc2)cc1`, the inhibition entry in data set [1], in data set [2] and in data set [3] was “inactive” throughout.

Turning to `Cc1ccc(-c2ccc(Cn3cccc(O)c3=O)cc2)cc1`, the inhibition entry in data set [1], in [2] and in data set [3] was “inactive” throughout.

In data set [5], `CN(C)c1ccc(-c2ccc(Cn3cccc(O)c3=S)cc2)cn1` showed an inhibition of 34%.

The molecule `N#Cc1cccc(-c2ccc(Cn3cccc(O)c3=S)cc2)c1` displayed an inhibition in data set [4] of 44%.

For `CN(C)c1ccc(-c2ccc(Cn3cccc(O)c3=O)cc2)cn1`, the inhibition result in [1], in data set [2] and in data set [3] was “inactive” each time.

For `CN(C)c1ccc(-c2ccc(Cn3cccc(O)c3=O)cc2)cc1`, the inhibition entry in data set [1], in data set [2] and in data set [3] was “inactive” each time.

As for `Oc1cccn(Cc2cn(-c3ccccc3)nn2)c1=S`, the IC50 (commonly the concentration that gives 50% inhibition) in the data set on Jurkat (setting [7]) was 4.68 µM; in the data set with DU-145 (setting [8]), over 20 µM; at Histone deacetylase 8, 1570 nM; in the data set on LNCaP (setting [9]) it was 13.1 µM.

On to `Cc1ccccc1-c1ccc(Cn2cccc(O)c2=S)cc1`, for which, in the data set with LNCaP (setting [9]), the 50% inhibitory concentration (IC50) was 7.75 µM.

Regarding `Oc1ccc[nH]c1=S`, the IC50 result with Jurkat (jurkat), in the data set on DU-145 (du-145) and in the data set on LNCaP (lncap) was “Not Active” in each case. In data set [6], this molecule showed a solubility of under 65 µg/mL.

On to `O=c1c(O)cccn1Cc1ccccc1`, for which the inhibition entry in data set [1], in [2] and in [3] was “inactive” each time.

Regarding `N#Cc1cccc(-c2ccc(Cn3cccc(O)c3=O)cc2)c1`, the inhibition result in [1], in data set [2] and in [3] was “inactive” throughout.
